Measurements reported in ChEMBL document CHEMBL4689842, “EUbOPEN Chemogenomics Library wave 1” (2021).

Legend:
Type in all cases: toxicity, cell-based
Fibroblast = test: Multiplex assay against human fibroblast
In short: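 Cells were classed with CellPathfinder machine-learning gating, first as Hoechst high-intensity objects or normal cells, then (normal cells) as healthy, pyknosed or fragmented nuclei, and finally (pyknosed cells) as mitotic or apoptotic. Staining of live cells at seeding used Hoechst33342, BioTracker Green Microtubule Cytoskeleton Dye, MitoTracker Red and Annexin V Alexa Fluor 680, with imaging on a CQ1 microscope at 37°C and 5% CO2 after compound addition. Tubulin, mitochondrial-mass and membrane-permeability phenotypes are per cents of healthy-nucleus cells.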

U2OS = test: Incucyte cell viability with U2OS; details: human, 10 µM, compound concentration 10 uM; note: filed as whole numbers so only -1 and 0 and 1 occur
HEK-293T = test: Incucyte cell viability with HEK293T; details: human, 10 µM, compound concentration 10 uM; note: filed as whole numbers so only -1 and 0 and 1 occur
[1] = 12 h, 1 µM, compound concentration 1 uM, replicate 1
[2] = 12 h, 1 µM, compound concentration 1 uM, replicate 2
[3] = 12 h, 10 µM, compound concentration 10 uM, replicate 1
[4] = 12 h, 10 µM, compound concentration 10 uM, replicate 2
[5] = 24 h, 1 µM, compound concentration 1 uM, replicate 1
[6] = 24 h, 1 µM, compound concentration 1 uM, replicate 2
[7] = 24 h, 10 µM, compound concentration 10 uM, replicate 1
[8] = 24 h, 10 µM, compound concentration 10 uM, replicate 2
[9] = 0 h, replicate number 1, timepoint 0 hours
[10] = 6 h, replicate number 1, timepoint 6 hours
[11] = 24 h, replicate number 1, timepoint 24 hours

**Q.** With CCOc1ccn(-c2ccc(F)cc2)c(=O)c1C(=O)Nc1ccc(Oc2ccnc(N)c2Cl)c(F)c1 [BMS-777607] as the molecule, how does the “Population Apoptotic (%)” value (Fibroblast; [1]) read?
**A.** The value was 77%.

**Q.** What about the “Population Fragmented Nuclei (%)” value (Fibroblast; [1]) of the same molecule?
**A.** The value was 30%.

**Q.** And the “Population Healthy Nuclei (%)” value (Fibroblast; [1])?
**A.** The value was 58%.

**Q.** And the “Population Hoechst High Intensity Objects (%)” value (Fibroblast; [1])?
**A.** Its value is 13%.

**Q.** And the “Population Membrane Permeable-Phenotype (%)” value (Fibroblast; [1])?
**A.** The value was 10%.

**Q.** And the “Population Mitochondria Different-Phenotype (%)” value (Fibroblast; [1])?
**A.** The value was 4%.

**Q.** And the “Population Mitotic Cells (%)” value (Fibroblast; [1])?
**A.** Its value is 22%.

**Q.** What about the “Population Normal (%)” value (Fibroblast; [1]) of the same molecule?
**A.** Its value is 86%.

**Q.** And the “Population Pyknosed Nuclei (%)” value (Fibroblast; [1])?
**A.** Its value is 10%.

**Q.** And the “Population Tubulin-Different-Phenotype (%)” value (Fibroblast; [1])?
**A.** The value was 22%.

**Q.** What about the “Total Cell Count” value (Fibroblast; [1]) of the same molecule?
**A.** The value was 251.

**Q.** And the “Population Apoptotic (%)” value (Fibroblast; [2])?
**A.** Its value is 100%.

**Q.** And the “Population Fragmented Nuclei (%)” value (Fibroblast; [2])?
**A.** The value was 56%.

**Q.** What about the “Population Healthy Nuclei (%)” value (Fibroblast; [2]) of the same molecule?
**A.** The value was 39%.

**Q.** What about the “Population Hoechst High Intensity Objects (%)” value (Fibroblast; [2]) of the same molecule?
**A.** Its value is 29%.

**Q.** What about the “Population Membrane Permeable-Phenotype (%)” value (Fibroblast; [2]) of the same molecule?
**A.** The value was 17%.

**Q.** What about the “Population Mitochondria Different-Phenotype (%)” value (Fibroblast; [2]) of the same molecule?
**A.** The value was 17%.

**Q.** And the “Population Mitotic Cells (%)” value (Fibroblast; [2])?
**A.** The value was 0%.

**Q.** What about the “Population Normal (%)” value (Fibroblast; [2]) of the same molecule?
**A.** The value was 70%.

**Q.** What about the “Population Pyknosed Nuclei (%)” value (Fibroblast; [2]) of the same molecule?
**A.** Its value is 3%.

**Q.** And the “Population Tubulin-Different-Phenotype (%)” value (Fibroblast; [2])?
**A.** Its value is 47%.

**Q.** What about the “Total Cell Count” value (Fibroblast; [2]) of the same molecule?
**A.** Its value is 82.

**Q.** What about the “Population Apoptotic (%)” value (Fibroblast; [3]) of the same molecule?
**A.** Its value is 86%.

**Q.** And the “Population Fragmented Nuclei (%)” value (Fibroblast; [3])?
**A.** Its value is 27%.

**Q.** And the “Population Healthy Nuclei (%)” value (Fibroblast; [3])?
**A.** The value was 60%.

**Q.** And the “Population Hoechst High Intensity Objects (%)” value (Fibroblast; [3])?
**A.** The value was 15%.

**Q.** What about the “Population Membrane Permeable-Phenotype (%)” value (Fibroblast; [3]) of the same molecule?
**A.** Its value is 1%.

**Q.** What about the “Population Mitotic Cells (%)” value (Fibroblast; [3]) of the same molecule?
**A.** The value was 13%.

**Q.** What about the “Population Normal (%)” value (Fibroblast; [3]) of the same molecule?
**A.** Its value is 84%.

**Q.** And the “Population Pyknosed Nuclei (%)” value (Fibroblast; [3])?
**A.** Its value is 12%.

**Q.** What about the “Total Cell Count” value (Fibroblast; [3]) of the same molecule?
**A.** The value was 212.

**Q.** And the “Population Apoptotic (%)” value (Fibroblast; [4])?
**A.** Its value is 80%.

**Q.** And the “Population Fragmented Nuclei (%)” value (Fibroblast; [4])?
**A.** Its value is 54%.

**Q.** And the “Population Healthy Nuclei (%)” value (Fibroblast; [4])?
**A.** Its value is 36%.

**Q.** And the “Population Hoechst High Intensity Objects (%)” value (Fibroblast; [4])?
**A.** The value was 38%.

**Q.** What about the “Population Membrane Permeable-Phenotype (%)” value (Fibroblast; [4]) of the same molecule?
**A.** The value was 4%.

**Q.** What about the “Population Mitochondria Different-Phenotype (%)” value (Fibroblast; [4]) of the same molecule?
**A.** Its value is 4%.

**Q.** And the “Population Mitotic Cells (%)” value (Fibroblast; [4])?
**A.** The value was 20%.

**Q.** What about the “Population Normal (%)” value (Fibroblast; [4]) of the same molecule?
**A.** The value was 61%.

**Q.** And the “Population Pyknosed Nuclei (%)” value (Fibroblast; [4])?
**A.** Its value is 8%.

**Q.** And the “Population Tubulin-Different-Phenotype (%)” value (Fibroblast; [4])?
**A.** Its value is 0%.

**Q.** And the “Total Cell Count” value (Fibroblast; [4])?
**A.** The value was 92.

**Q.** What about the “Population Apoptotic (%)” value (Fibroblast; [5]) of the same molecule?
**A.** Its value is 85%.

**Q.** What about the “Population Fragmented Nuclei (%)” value (Fibroblast; [5]) of the same molecule?
**A.** The value was 27%.

**Q.** And the “Population Healthy Nuclei (%)” value (Fibroblast; [5])?
**A.** Its value is 62%.

**Q.** What about the “Population Hoechst High Intensity Objects (%)” value (Fibroblast; [5]) of the same molecule?
**A.** The value was 11%.

**Q.** And the “Population Membrane Permeable-Phenotype (%)” value (Fibroblast; [5])?
**A.** The value was 8%.

**Q.** And the “Population Mitochondria Different-Phenotype (%)” value (Fibroblast; [5])?
**A.** The value was 8%.

**Q.** And the “Population Mitotic Cells (%)” value (Fibroblast; [5])?
**A.** Its value is 14%.

**Q.** What about the “Population Normal (%)” value (Fibroblast; [5]) of the same molecule?
**A.** The value was 88%.

**Q.** And the “Population Pyknosed Nuclei (%)” value (Fibroblast; [5])?
**A.** Its value is 10%.

**Q.** And the “Population Tubulin-Different-Phenotype (%)” value (Fibroblast; [5])?
**A.** Its value is 19%.

**Q.** What about the “Total Cell Count” value (Fibroblast; [5]) of the same molecule?
**A.** The value was 226.

**Q.** And the “Population Apoptotic (%)” value (Fibroblast; [6])?
**A.** The value was 50%.

**Q.** And the “Population Fragmented Nuclei (%)” value (Fibroblast; [6])?
**A.** Its value is 63%.

**Q.** And the “Population Healthy Nuclei (%)” value (Fibroblast; [6])?
**A.** Its value is 32%.

**Q.** What about the “Population Hoechst High Intensity Objects (%)” value (Fibroblast; [6]) of the same molecule?
**A.** Its value is 31%.

**Q.** And the “Population Membrane Permeable-Phenotype (%)” value (Fibroblast; [6])?
**A.** The value was 10%.

**Q.** And the “Population Mitochondria Different-Phenotype (%)” value (Fibroblast; [6])?
**A.** The value was 21%.

**Q.** What about the “Population Mitotic Cells (%)” value (Fibroblast; [6]) of the same molecule?
**A.** Its value is 50%.

**Q.** What about the “Population Normal (%)” value (Fibroblast; [6]) of the same molecule?
**A.** The value was 68%.

**Q.** What about the “Population Pyknosed Nuclei (%)” value (Fibroblast; [6]) of the same molecule?
**A.** The value was 3%.

**Q.** And the “Population Tubulin-Different-Phenotype (%)” value (Fibroblast; [6])?
**A.** The value was 31%.

**Q.** And the “Total Cell Count” value (Fibroblast; [6])?
**A.** Its value is 85.

**Q.** What about the “Population Apoptotic (%)” value (Fibroblast; [7]) of the same molecule?
**A.** Its value is 80%.

**Q.** What about the “Population Fragmented Nuclei (%)” value (Fibroblast; [7]) of the same molecule?
**A.** The value was 26%.

**Q.** And the “Population Healthy Nuclei (%)” value (Fibroblast; [7])?
**A.** Its value is 62%.

**Q.** What about the “Population Hoechst High Intensity Objects (%)” value (Fibroblast; [7]) of the same molecule?
**A.** The value was 9%.

**Q.** And the “Population Membrane Permeable-Phenotype (%)” value (Fibroblast; [7])?
**A.** The value was 0%.

**Q.** What about the “Population Mitochondria Different-Phenotype (%)” value (Fibroblast; [7]) of the same molecule?
**A.** Its value is 4%.

**Q.** What about the “Population Mitotic Cells (%)” value (Fibroblast; [7]) of the same molecule?
**A.** Its value is 19%.

**Q.** And the “Population Normal (%)” value (Fibroblast; [7])?
**A.** Its value is 90%.

**Q.** And the “Total Cell Count” value (Fibroblast; [7])?
**A.** The value was 214.

**Q.** And the “Population Apoptotic (%)” value (Fibroblast; [8])?
**A.** The value was 50%.

**Q.** And the “Population Fragmented Nuclei (%)” value (Fibroblast; [8])?
**A.** Its value is 54%.

**Q.** What about the “Population Healthy Nuclei (%)” value (Fibroblast; [8]) of the same molecule?
**A.** The value was 35%.

**Q.** What about the “Population Hoechst High Intensity Objects (%)” value (Fibroblast; [8]) of the same molecule?
**A.** The value was 35%.

**Q.** And the “Population Membrane Permeable-Phenotype (%)” value (Fibroblast; [8])?
**A.** The value was 5%.

**Q.** What about the “Population Mitochondria Different-Phenotype (%)” value (Fibroblast; [8]) of the same molecule?
**A.** Its value is 10%.

**Q.** What about the “Population Mitotic Cells (%)” value (Fibroblast; [8]) of the same molecule?
**A.** The value was 50%.

**Q.** What about the “Population Normal (%)” value (Fibroblast; [8]) of the same molecule?
**A.** Its value is 64%.

**Q.** And the “Population Pyknosed Nuclei (%)” value (Fibroblast; [8])?
**A.** The value was 10%.

**Q.** And the “Population Tubulin-Different-Phenotype (%)” value (Fibroblast; [8])?
**A.** Its value is 0%.

**Q.** What about the “Total Cell Count” value (Fibroblast; [8]) of the same molecule?
**A.** Its value is 88.

**Q.** What about the “Growth Rate” value (U2OS; [9]) of the same molecule?
**A.** Its value is 1.

**Q.** And the “Growth Rate” value (U2OS; 0 h, replicate number 2, timepoint 0 hours)?
**A.** Its value is 0.

**Q.** What about the “Growth Rate” value (U2OS; [10]) of the same molecule?
**A.** The value was 0.

**Q.** What about the “Growth Rate” value (U2OS; 12 h, replicate number 1, timepoint 12 hours) of the same molecule?
**A.** The value was 0.

**Q.** And the “Growth Rate” value (U2OS; 18 h, replicate number 1, timepoint 18 hours)?
**A.** Its value is 0.

**Q.** And the “Growth Rate” value (U2OS; [11])?
**A.** The value was 0.

**Q.** What about the “Growth Rate” value (HEK-293T; [9]) of the same molecule?
**A.** The value was 1.

**Q.** What about the “Growth Rate” value (HEK-293T; [10]) of the same molecule?
**A.** Its value is 0.

**Q.** And the “Growth Rate” value (HEK-293T; 12 h, replicate number 2, timepoint 12 hours)?
**A.** The value was 1.

**Q.** What about the “Growth Rate” value (HEK-293T; [11]) of the same molecule?
**A.** Its value is 1.

**Q.** What about the “Growth Rate” value (HEK-293T; 24 h, replicate number 2, timepoint 24 hours) of the same molecule?
**A.** Its value is 0.
